PABP FP inh: PABP-poly(A) binding inhibition | hit rate 1% among 290,000 | calls only at 35 µM | P11940 | PABP-poly(A) RNA binding, fluorescence polarization;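 further: calls also rest on retests at 20 µM and on dose response follow-up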
Target sequence (P11940 whole entry, looked up): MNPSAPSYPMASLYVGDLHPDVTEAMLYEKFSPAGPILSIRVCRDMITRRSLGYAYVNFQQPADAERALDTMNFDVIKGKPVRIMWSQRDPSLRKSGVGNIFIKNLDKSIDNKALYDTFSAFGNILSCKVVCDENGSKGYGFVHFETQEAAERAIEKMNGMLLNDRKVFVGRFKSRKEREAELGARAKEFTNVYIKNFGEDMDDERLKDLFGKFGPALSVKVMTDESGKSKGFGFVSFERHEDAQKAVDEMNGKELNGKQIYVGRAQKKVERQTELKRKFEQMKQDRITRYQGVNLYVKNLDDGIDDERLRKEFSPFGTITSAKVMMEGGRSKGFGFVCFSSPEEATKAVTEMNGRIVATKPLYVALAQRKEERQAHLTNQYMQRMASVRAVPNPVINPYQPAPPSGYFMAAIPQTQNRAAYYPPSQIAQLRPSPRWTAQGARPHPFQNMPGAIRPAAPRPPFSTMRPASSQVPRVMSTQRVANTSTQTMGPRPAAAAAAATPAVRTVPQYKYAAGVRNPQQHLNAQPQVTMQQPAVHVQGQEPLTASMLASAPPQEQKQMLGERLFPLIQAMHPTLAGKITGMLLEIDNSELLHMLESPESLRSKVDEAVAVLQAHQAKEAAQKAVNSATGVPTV
MLLE-PAM2 inh: blocks PAM2 peptide binding to the PABP1 MLLE domain | GST-MLLE / FITC-PAM2 fluorescence polarization | inhibition, % at 20 µM | hit rate 0.36% among 360,000; in the data active means inhibition above about 35%, passing the limit was not always enough;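 further: plate controls were DMSO wells with GST-MLLE for no effect and wells lacking GST-MLLE protein for full effect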
MT1-MMP act inh: blocks activation of human MT1-MMP | HT1080 RFP-PRO-GFP cells, GFP/RFP ratio fluorescence, overnight; percent of plate control window, DMSO zero | GFP/RFP ratio change, % at 20 µM | hit rate 0.061% among 360,000 | AID 651647;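 active means GFP/RFP ratio change of at least 30% with cell ATP level not reduced by more than half and red fluorescence within 50% of control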
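Test system: HT1080 cells expressing an RFP-PRO-GFP fluorescent reporter construct / Compound dosing: single-point 20 µM compound, 1% DMSO / Schedule: cells overnight before dosing, compound overnight, 37 °C, 5% CO2 / Evaluation: GFP/RFP fluorescence ratio / Control set: DMSO and RFP-L50D-GFP cell wells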
SKN-1 block: blocks SKN-1 activity in C. elegans. C. elegans VP596 Pgst-4::GFP/RFP ratio, acrylamide-induced, 24 h. inhibition, % at 21.8 µM. hit rate 0.49% among 360,000. AID 624304;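 active means interference check ratio from 0.5 to 1.5 plus GFP to RFP signal ratio inhibition reaching or exceeding a fixed threshold, cut at about 30% in these data, passing the limit was not always enough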
eIF4H inh: inhibitors of RNA binding by human eIF4H | inhibition, % at 35 µM | eIF4H fluorescence polarization binding assay | hit rate 0.94% among 290,000 | AID 2012;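 further: calls also rest on retests at 20 µM and on dose response follow-up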
* = called active by the depositor; ! = repeats disagree. An excerpt weighted towards active compounds, which were near 1.8% of everything screened. Unless noted, how the calls were made is not given here.

Results for CCSC1(SCC)N=C(N)C2(C#N)C(c3ccccc3)NC3=C(CCC3)C12C#N (stereo unspecified) ?
PABP FP inh: active; MLLE-PAM2 inh: 2; MT1-MMP act inh: -5; SKN-1 block: -9; eIF4H inh: 72*

Results for COc1ccc(CCNC(=O)CSCC(=O)Nc2cc(S(C)(=O)=O)ccc2Cl)cc1 ?
MLLE-PAM2 inh: -8; MT1-MMP act inh: -4; SKN-1 block: -5

What do the screens show for `CN(C)CCNc1nc(Oc2ccccc2)c2sccc2n1`?
MLLE-PAM2 inh: -25; MT1-MMP act inh: 0; SKN-1 block: 4

How did CC(C)CCN1C(=O)CC(NNC(=O)c2ccc(S(=O)(=O)N3CCCC3)cc2)C1=O (stereo unspecified) do in these assays?
PABP FP inh: inactive; MLLE-PAM2 inh: -3; MT1-MMP act inh: -1; SKN-1 block: 6; eIF4H inh: -10

What do the screens show for `COc1ccccc1C(=O)Nc1ccc(Br)c2cccnc12`?
PABP FP inh: inactive; MLLE-PAM2 inh: 4; MT1-MMP act inh: -3; SKN-1 block: 39*; eIF4H inh: 4

Results for Cc1ccc(/C=C/S(=O)(=O)NCC(=O)OCC(=O)NCc2ccccc2)cc1 ?
PABP FP inh: inactive; MLLE-PAM2 inh: -7; MT1-MMP act inh: -2; SKN-1 block: 7; eIF4H inh: -6

What do the screens show for `Cc1ccc2nc(Nc3nc(CSc4nnnn4-c4ccccc4)cc(=O)[nH]3)nc(C)c2c1`?
PABP FP inh: inactive; MLLE-PAM2 inh: -12; MT1-MMP act inh: -1; SKN-1 block: 35*; eIF4H inh: -7

What do the screens show for `COc1cc(/C=N/n2c(-c3ccc4c(c3)NC(=O)CO4)csc2=Nc2cccc(C)c2)ccc1O`?
PABP FP inh: inactive; MLLE-PAM2 inh: -10; MT1-MMP act inh: -17; SKN-1 block: 4; eIF4H inh: 0

Results for O=C(NCc1ccco1)C1CCN(S(=O)(=O)c2cccc([N+](=O)[O-])c2)CC1 ?
PABP FP inh: inactive; MLLE-PAM2 inh: -1; MT1-MMP act inh: 1; SKN-1 block: 5; eIF4H inh: -11

How did O=C(Nc1ccc2oc(-c3ccc(Cl)c(Cl)c3)nc2c1)c1ncn[nH]1 do in these assays?
PABP FP inh: active; MLLE-PAM2 inh: 0; MT1-MMP act inh: -11; SKN-1 block: 8; eIF4H inh: inconclusive

How did COc1ccc(NC(=O)Nc2ccc(N3CCOCC3)c3nonc23)c(OC)c1 do in these assays?
PABP FP inh: inactive; MLLE-PAM2 inh: -11; MT1-MMP act inh: 24; SKN-1 block: 44*; eIF4H inh: 10

How did O=S(=O)(c1ccc2ccccc2c1)N1CCN(c2ccc(O)cc2)CC1 do in these assays?
MLLE-PAM2 inh: -5; MT1-MMP act inh: 0; SKN-1 block: -5

How did Oc1ccc(C=Nc2ccccc2-c2nc3ccccc3[nH]2)c(O)c1 do in these assays?
PABP FP inh: inactive; MLLE-PAM2 inh: -8; MT1-MMP act inh: 12; SKN-1 block: -1; eIF4H inh: 3

Results for O=C(COC(=O)[C@H](Cc1ccccc1)NC(=O)c1ccco1)Nc1ccccc1OC(F)F ?
MLLE-PAM2 inh: -4; MT1-MMP act inh: 0; SKN-1 block: -8

How did N#CC1=C(N)C2=C(N3CCCCC3)CCCC2C1(C#N)C#N (stereo unspecified) do in these assays?
PABP FP inh: active; MLLE-PAM2 inh: 39*; MT1-MMP act inh: 10; SKN-1 block: 1; eIF4H inh: 110*

Results for COc1ccc(S(=O)(=O)NCc2ccccc2)cc1 ?
PABP FP inh: inactive; MLLE-PAM2 inh: 1; MT1-MMP act inh: 2; SKN-1 block: -6; eIF4H inh: -11

What do the screens show for `N#C/C(=C\c1ccccc1[N+](=O)[O-])C(=O)NCc1ccccc1`?
PABP FP inh: active; MLLE-PAM2 inh: 57*; MT1-MMP act inh: -126; SKN-1 block: -8; eIF4H inh: 69*

How did Cc1ccc(S(=O)(=O)Nc2ccccc2C=NNC(=O)c2ccncc2)cc1 do in these assays?
MLLE-PAM2 inh: 5; MT1-MMP act inh: 2; SKN-1 block: 17

How did CC1=C(C(=O)O)N2C(=O)C(NC(=O)c3nn(C)cc3[N+](=O)[O-])C2SC1 (stereo unspecified) do in these assays?
PABP FP inh: inactive; MLLE-PAM2 inh: 38; MT1-MMP act inh: 4; SKN-1 block: -14; eIF4H inh: -2

Results for N#C/C(=C\C=C\c1ccccc1[N+](=O)[O-])C(=O)NCc1ccccc1 ?
PABP FP inh: inactive; MLLE-PAM2 inh: 9; MT1-MMP act inh: -37; SKN-1 block: -4; eIF4H inh: 8

How did O=C(/C=C/Nc1ccc(F)cc1F)c1cccs1 do in these assays?
PABP FP inh: inactive; MLLE-PAM2 inh: -4; MT1-MMP act inh: -6; SKN-1 block: 60*; eIF4H inh: -3

What do the screens show for `Cc1ccccc1NC(=O)CCC(=O)OCC(=O)c1cccc([N+](=O)[O-])c1`?
PABP FP inh: inactive; MLLE-PAM2 inh: 8; MT1-MMP act inh: 1; SKN-1 block: 37*; eIF4H inh: -2

What do the screens show for `CCC1(C)Cc2c(C#N)c(N)sc(=S)c2CO1` (stereo unspecified)?
PABP FP inh: inactive; MLLE-PAM2 inh: 25; MT1-MMP act inh: -17; SKN-1 block: 46*; eIF4H inh: 42

Results for COc1ccc(C(=O)COC(=O)c2cc(S(=O)(=O)NCc3ccccc3)ccc2O)cc1 ?
PABP FP inh: active; MLLE-PAM2 inh: -5; MT1-MMP act inh: -4; SKN-1 block: 6; eIF4H inh: active

Results for O=C(Nc1sc2c(c1C(=O)O)CCCC2)C(=O)N1CCOCC1 ?
PABP FP inh: inactive; MLLE-PAM2 inh: 28; MT1-MMP act inh: -2; SKN-1 block: 4; eIF4H inh: 1

How did O=C(Nc1cccc(C(F)(F)F)c1)c1cc[n+]([O-])cc1 do in these assays?
PABP FP inh: inactive; MLLE-PAM2 inh: -1; MT1-MMP act inh: 3; SKN-1 block: 2; eIF4H inh: -8

What do the screens show for `CCCn1c(N)c(C(c2ccc(C(=O)OC)cc2)N2CCN(c3ccccc3)CC2)c(=O)[nH]c1=O` (stereo unspecified)?
PABP FP inh: inactive; MLLE-PAM2 inh: 7; MT1-MMP act inh: 3; SKN-1 block: -6; eIF4H inh: -2

How did COc1cc(OC)c(C2Nc3cccc4cccc(c34)N2)c(OC)c1 do in these assays?
PABP FP inh: active; MLLE-PAM2 inh: 19; MT1-MMP act inh: -10; SKN-1 block: 7; eIF4H inh: 70*

How did O=C(COC(=O)c1ccccc1)NCC1CCCO1 (stereo unspecified) do in these assays?
PABP FP inh: inactive; MLLE-PAM2 inh: 12; MT1-MMP act inh: 9; SKN-1 block: 8; eIF4H inh: -1

How did CC1(C)OC(=O)N(Cc2ccco2)C1(C)O (stereo unspecified) do in these assays?
PABP FP inh: active; MLLE-PAM2 inh: 23; MT1-MMP act inh: -2; SKN-1 block: 6; eIF4H inh: inconclusive

What do the screens show for `Cc1ccc2c(c1)N(C(=O)CCC(=O)NCCN1CCOCC1)CCO2`?
PABP FP inh: inactive; MLLE-PAM2 inh: 3; MT1-MMP act inh: 1; SKN-1 block: 4; eIF4H inh: -5

How did CC(=O)c1ccc(NC(=O)C(C)OC(=O)COc2ccc(C#N)cc2)cc1 (stereo unspecified) do in these assays?
PABP FP inh: active; MLLE-PAM2 inh: 5; MT1-MMP act inh: 0; SKN-1 block: -2; eIF4H inh: active

Results for CC(C)(C)C(=O)Nc1ccccc1C(=O)NCCC(=O)Nc1ccccc1 ?
MLLE-PAM2 inh: 7; MT1-MMP act inh: 4; SKN-1 block: 15

How did Cc1cc(C(=O)CN2C(=O)NC3(CCCc4ccccc43)C2=O)c(C)n1Cc1ccccc1 (stereo unspecified) do in these assays?
PABP FP inh: inactive; MLLE-PAM2 inh: -16; MT1-MMP act inh: 0; SKN-1 block: 36*; eIF4H inh: -1
